Compound activity as filed in PubChem BioAssay.
This is a sample that favours compounds with a hit; in the whole collection about 1.8% have one here.
NPY2 pot ag = NPY-Y2 potentiators or agonists, primary screen, cell-based. Neuropeptide Y receptor type 2 (Homo sapiens), P49146. cells expressing NPY-Y2, potentiator/agonist read-out. activation, % at 3.6 µM. 0.45% of 220,000 active; in the data active = activation above about 27%;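 note: cells stimulated with NPY near EC25 plus isoproterenol at EC100; 0% = vehicle plus submaximal agonist and 100% = vehicle plus saturating agonist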
NPY Y1 blocker = NPY-Y1 receptor antagonists, primary screen, cell-based | Neuropeptide Y receptor type 1 (Homo sapiens), P25929 | HEK293-CNG Y1 cells, membrane potential fluorescence; NPY at EC95, then isoproterenol | inhibition, % at 3.6 µM | 1% of 200,000 active;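 active = inhibition above the campaign mean inhibition of all tested compounds plus 3 SD, cut at about 20% in these data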;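 note: 0% = DMSO wells given NPY plus isoproterenol and 100% = isoproterenol alone without NPY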
Target sequence (P25929 whole entry, looked up): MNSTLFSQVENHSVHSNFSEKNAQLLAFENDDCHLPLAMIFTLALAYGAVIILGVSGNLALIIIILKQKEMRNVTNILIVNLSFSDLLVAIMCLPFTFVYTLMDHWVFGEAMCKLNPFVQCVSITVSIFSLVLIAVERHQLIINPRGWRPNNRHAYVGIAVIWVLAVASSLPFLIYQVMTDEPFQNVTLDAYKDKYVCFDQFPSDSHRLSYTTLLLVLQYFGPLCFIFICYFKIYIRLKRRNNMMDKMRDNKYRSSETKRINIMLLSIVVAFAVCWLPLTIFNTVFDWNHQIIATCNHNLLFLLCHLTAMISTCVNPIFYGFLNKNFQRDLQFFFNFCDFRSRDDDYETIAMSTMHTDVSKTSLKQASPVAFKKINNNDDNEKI
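Material: HEK293 Y1/CNG channel cell line | Also added: NPY (25 nM), isoproterenol (1 µM), Ro 20-1724 (25 µM) | Compound: One concentration, 3.6 µM, in 0.4% DMSO | Schedule: 3 h dye uptake, 1 h room-temperature compound, 45 min post-isoproterenol | Signal: Membrane-potential fluorescent dye readout | Read-out: % inhibition of NPY effect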
NPY1 pot ag = NPY-Y1 receptor potentiators or agonists, primary screen, cell-based; Neuropeptide Y receptor type 1 (Homo sapiens), P25929; NPY-Y1 expressing cells, potentiator/agonist activation; activation, % at 3.6 µM; 0.37% of 220,000 active; AID 1304, 2008; in the data active = activation above about 33%, passing the limit was not always enough;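 note: cells stimulated with NPY at EC10 then isoproterenol at EC100; 0% = low agonist plus stimulus and 100% = saturating agonist plus stimulus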
NPY-Y2 antag = NPY-Y2 receptor antagonists, primary screen, cell-based. Neuropeptide Y receptor type 2 (Homo sapiens), P49146. NPY-Y2 expressing cells, antagonist mode. inhibition, % at 2.7 µM. 0.99% of 140,000 active. AID 793, 2007; in the data active = inhibition above about 17%;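 note: 0% = vehicle with agonist challenge and 100% = reference antagonist with challenge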
Starred values were filed as active, the others as inactive; x = not tested or not shown.

SMILES	NPY2 pot ag	NPY Y1 blocker	NPY1 pot ag	NPY-Y2 antag
COc1cccc(CN(Cc2ccco2)C(c2ccc(F)cc2)c2nnnn2C(C)(C)C)c1 (configuration not stated)	1	31*	7	22*
Cc1ccccc1CSc1nnc(-c2ccco2)n1Cc1ccco1	1	10	-10	14
NNC(=O)C1=NOC2COC3(CCN(c4ncccn4)CC3)OCC12 (configuration not stated)	-2	1	0	x
O=C(Cc1ccccc1)NCCC1=CCCCC1	5	1	-3	7
Cc1ccc(S(=O)(=O)N(Cc2ccc(Cl)cc2)c2ccccc2C(=O)NCc2ccco2)cc1	-12	29*	-110	32*
COC(=O)CSc1nc(C)cc(Oc2ccccc2)n1	-12	6	-8	3
CC(C)(C)NCC(O)COc1ccccc1C(C)(C)C (configuration not stated)	99*	-12	108*	4
Cc1ccc(NC2=C/C(=N\S(=O)(=O)c3cccs3)c3ccccc3C2=O)c(C)c1	62*	-15	48*	-9
COc1ccccc1C(=O)Nc1ccc(C(=O)O)cc1	16	-3	-1	0
COc1ccc(NC(=O)CCCC2CCCCC2)cc1S(=O)(=O)N1CCCCC1	-7	29*	-17	18*
CCS(=O)(=O)Nc1ccc(C2=NN(C(=O)c3ccco3)C(c3cccc(F)c3)C2)cc1 (configuration not stated)	35*	-6	35	x
N#CCSc1nnc(COc2cccc3ccccc23)n1-c1ccccc1	8	2	31	15
Cc1ccc(O)c(CCc2ccc(O)cc2)n1	2	-9	21	x
COc1ccc(-c2cc(C(F)(F)F)n3ncc(C(=O)Nc4c(C)n(C)n(-c5ccccc5)c4=O)c3n2)cc1	-11	-1	16	x
CNCc1ccccc1OCC(=O)Nc1ccccc1OC	37*	-1	105*	6
Fc1cccc(NC(=S)N2CCCCC2)c1	-5	-3	104*	1
CC(C)CCNCC(O)CON=C1c2ccccc2-c2ccccc21 (configuration not stated)	45*	2	45*	x
Cc1ccccc1CSc1nnc(-c2cccs2)n1Cc1ccco1	-7	23*	-4	24*
Cc1ccc(Nc2c(-c3ccc(N4CCOCC4)cc3)nc3ncccn23)cc1	3	8	-20	0
O=C1C(Nc2ccc(O)cc2)=C/C(=N/S(=O)(=O)c2cccs2)c2ccccc21	68*	-21	70*	x
Cc1nc2cccc(C(=O)NCc3ccccc3)c2o1	21	3	-3	-2
COc1ccc(/C=C/C(=O)NC(C)CCc2ccccc2)cc1OC (configuration not stated)	7	8	17	x
COc1cc(NC(=S)NCCc2ccc(S(N)(=O)=O)cc2)c(OC)cc1Cl	7	4	4	x
COC(=O)CSc1nnc(-c2ccc(S(=O)(=O)NCc3ccccc3Cl)cc2)o1	81*	-17	80*	0
O=C(N/N=C/c1ccncc1)c1ccccc1OCc1ccc(Br)cc1	-54	32*	-117	43*
SMILES	NPY2 pot ag	NPY Y1 blocker	NPY1 pot ag	NPY-Y2 antag
Cc1c(C(c2ccccc2O)c2c(C)n(C)n(-c3ccccc3)c2=O)c(=O)n(-c2ccccc2)n1C	-1	2	5	x
O=C(N/N=C/c1ccccc1)c1ccc(N2CCOCC2)c([N+](=O)[O-])c1	-4	7	0	3
O=C(CCC1(C(=O)O)CCC(=O)NC1)NCc1ccccc1 (configuration not stated)	13	8	-9	-1
O=C1c2ccccc2C(=O)N1CCCCN(C(=O)c1ccc([N+](=O)[O-])cc1)c1ccc(Cl)cc1	95*	17	67*	12
C=CCc1ccccc1OCC(O)CN(C(C)C)C(C)C (configuration not stated)	97*	-18	103*	5
COc1ccc(NC(=O)CCn2cccc2)cc1	15	5	5	0
Cc1noc(C)c1S(=O)(=O)N(CCc1ccccc1)Cc1ccccc1	-23	24*	-17	20*
COc1cccc(C(=O)NC(c2ccccc2)C2CCCC2)c1 (configuration not stated)	-9	22*	7	x
COC(=O)/C(=N/Nc1ccccc1)N1CCCc2ccccc21	-13	29*	6	22*
CC(=O)N(C)c1ccc(NS(=O)(=O)c2cc(Cl)ccc2Cl)cc1	-29	21*	-12	x
CC1CCN(C2=NC(=O)/C(=C/c3cn(-c4ccccc4)nc3-c3cccc(S(=O)(=O)N(C)C)c3)S2)CC1	-15	-4	-1	1
Cc1cc(Br)ccc1NC(=O)CN1C(=O)C2C3CC(c4ccccc4)C(C3)C2C1=O (configuration not stated)	53*	-22	67*	-6
COc1ccc(CN(C(C)=O)c2cccc(C)c2C)cc1	-7	7	-28	5
CCOc1ccc2nc(NS(=O)(=O)c3ccc(NC(C)=O)cc3)sc2c1	5	0	0	1
Cc1nn(Cc2nnc(SCC(=O)Nc3ccc(Cl)cc3)n2C)c(C)c1[N+](=O)[O-]	0	x	-7	x
N=c1c(-c2nc3ccccc3[nH]2)cc(C(=O)c2cccs2)nn1-c1ccc(Cl)cc1	43*	-9	48*	0
CCC(C)(C)n1nnnc1C(c1ccc(OC)c(OC)c1)N1CCN(c2ccccc2)CC1 (configuration not stated)	-10	18	3	14
Nc1nc(Cl)nc2c1ncn2[C@@H]1O[C@H](CO)[C@@H](O)[C@H]1O	-22	85*	-78	102*
C[C@H](NC(=O)c1nc[nH]c1C(=O)NCCCCCNC(=O)OC(C)(C)C)C(=O)OCc1ccccc1	-1	4	-11	x
N#Cc1ccc(COn2nnc3ccccc32)cc1	1	8	14	x
CC1CC(=O)NN=C1c1ccc(N(C)C)c([N+](=O)[O-])c1 (configuration not stated)	-43	78*	-88	94*
Cc1cc(C)nc(N/N=C/c2ccccc2Cl)n1	-21	x	12	x
O=C(CN(c1cccc(C(F)(F)F)c1)S(=O)(=O)c1ccc(Cl)c([N+](=O)[O-])c1)NCc1ccccc1	61*	-10	81*	-1
CC12CC3CC(C)(C1)CC(CN)(C3)C2	34*	17	37*	16
CC(=O)Nc1ccc(C(=O)OCC(=O)NCc2ccc(Cl)cc2)cc1	-6	-2	2	x
SMILES	NPY2 pot ag	NPY Y1 blocker	NPY1 pot ag	NPY-Y2 antag
NC(Cc1ccc(Oc2ccc(O)cc2)cc1)C(=O)O (configuration not stated)	-10	0	12	-1
CCOC(=O)Nc1ccc2c(c1)N(C(=O)N1CCN(C)CC1)c1ccccc1S2	-7	3	11	3
CCOC(=O)Cc1csc(N/C(=N/S(=O)(=O)c2cc(Br)ccc2OCC)c2ccccc2)n1	9	-2	19	1
COc1ccc(-c2noc(-c3ccccc3C(=O)Nc3cccc(OC)c3)n2)cc1	-14	43*	-80	24*
Cc1ccccc1-c1nnc(-c2cccs2)o1	-2	7	-9	x
Nc1nonc1C(=O)NCCNCc1c(OCc2ccccc2F)ccc2ccccc12	-31	34*	-69	50*
CCOC(=O)N1CCN(C(=O)CSc2ccc3nnc(CCNC(=O)c4ccc(OC)cc4)n3n2)CC1	0	-1	5	x
